In ChEMBL document CHEMBL1129311, “Antitumor agents. 166. Synthesis and biological evaluation of 5,6,7,8-substituted-2-phenylthiochromen-4-ones” (J Med Chem, 1996):
Values after ≈ are worked out from the molar mass of the structure shown. Active and inactive are the calls of the source. No cut-off for these calls is given here.

What was measured:
P388 [1] = assay: Effective dose against 50% reduction in Murine leukemia (P-388) cell number after 3-day incubation; - indicates inactive; format: functional, cell-based; details: Mus musculus
HCT-8 [2] = assay: Effective dose against 50% reduction in Human ileocecal carcinoma (HCT-8) cell number after 3-day incubation.; format: functional, cell-based
A549 = assay: Effective dose against 50% reduction in Human lung carcinoma (A-549) cell number after 3-day incubation.; format: functional, cell-based
TE-671 [3] = assay: Effective dose against 50% reduction in Human CNS tumor (TE671) cell number after 3-day incubation; - indicates inactive; format: functional, cell-based
KB [4] = assay: Effective dose against 50% reduction in Human epidermoid carcinoma of the nasopharynx (KB) cell number after 3-day incubation; - indicates inactive; format: functional, cell-based
RPMI [5] = assay: Effective dose against 50% reduction in Human melanoma (RPMI)cell number after 3-day incubation; - indicates inactive; format: functional, cell-based
HCT-8 [6] = assay: Effective dose against 50% reduction in Human ileocecal carcinoma (HCT-8) cell number after 3-day incubation; format: functional; details: HCT-8, 72 h, read-out: ED50 (the source's name)
KB [7] = assay: Cellular protein-linked DNA breaks in KB oral carcinoma cell culture treated in triplicate at 50 uM for 1 hr; format: functional, Homo sapiens
In short: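 Read-out is potassium-SDS precipitable cpm in treated KB cultures, expressed as fold.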

[8] = target: T1, DNA topoisomerase II (Homo sapiens) (UniProt P11388+Q02880); assay: Inhibitory activity against Human DNA topoisomerase II at dose 100 uM; format: protein assay
In short: (§1)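 Topo II activity read as ATP-dependent unknotting of P4 DNA. Test compound at 100 µM; % inhibition is relative to enzyme and DNA control reactions. VP-16 served as the reference inhibitor.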

RPMI [9] = assay: Effective dose against 50% reduction in Human melanoma (RPMI)cell number after 3-day incubation; format: functional; details: 72 h, read-out: ED50 (the source's name)
TE-671 [10] = assay: Effective dose against 50% reduction in Human CNS tumor (TE671) cell number after 3-day incubation; format: functional; details: TE-671, 72 h, read-out: ED50 (the source's name)
KB [11] = assay: Effective dose against 50% reduction in Human epidermoid carcinoma of the nasopharynx (KB) cell number after 3-day incubation; format: functional; details: 72 h, read-out: ED50 (the source's name)
[12] = target: T2, DNA topoisomerase 1 (Homo sapiens) (UniProt P11387); assay: Inhibitory activity against Human DNA topoisomerase I at dose 100 uM
T2 sequence (whole entry): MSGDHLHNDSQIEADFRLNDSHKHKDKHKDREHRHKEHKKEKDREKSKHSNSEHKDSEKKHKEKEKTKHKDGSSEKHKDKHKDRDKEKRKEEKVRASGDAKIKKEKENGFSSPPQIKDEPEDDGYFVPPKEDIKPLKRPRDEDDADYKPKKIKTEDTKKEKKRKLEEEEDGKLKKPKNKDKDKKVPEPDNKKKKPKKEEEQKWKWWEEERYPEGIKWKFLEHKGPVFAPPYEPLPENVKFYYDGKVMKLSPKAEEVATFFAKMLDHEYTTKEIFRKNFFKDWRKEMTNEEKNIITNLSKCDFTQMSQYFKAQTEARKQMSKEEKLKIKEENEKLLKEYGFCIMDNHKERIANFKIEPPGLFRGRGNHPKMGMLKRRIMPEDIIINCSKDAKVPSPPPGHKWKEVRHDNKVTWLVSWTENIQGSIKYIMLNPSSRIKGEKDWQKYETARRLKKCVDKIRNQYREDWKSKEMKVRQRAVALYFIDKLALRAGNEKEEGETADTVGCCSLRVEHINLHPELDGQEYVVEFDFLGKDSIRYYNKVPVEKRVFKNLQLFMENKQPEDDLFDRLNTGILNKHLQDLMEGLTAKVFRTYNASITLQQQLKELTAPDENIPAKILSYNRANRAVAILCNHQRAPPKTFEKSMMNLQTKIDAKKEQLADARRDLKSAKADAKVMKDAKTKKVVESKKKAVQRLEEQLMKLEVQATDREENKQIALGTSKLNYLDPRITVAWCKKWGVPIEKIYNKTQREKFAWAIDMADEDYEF
In short: (§2)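 Topo I activity read as ATP-independent relaxation of supercoiled plasmid DNA. Test compound at 100 µM; % inhibition is relative to enzyme and DNA control reactions. Camptothecin served as the positive inhibitor control.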

P388 [13] = assay: Effective dose against 50% reduction in Murine leukemia (P-388) cell number after 3-day incubation; format: functional; details: Mus musculus, P388, 72 h; read-out: ED50 (the source's name)
[14] = tested on: Medulloblastoma tumour cell line; assay: Effective dose against medulloblastoma tumor cell lines; format: functional; details: read-out: ED50 (the source's name)
H9 [15] = assay: Effective dose against growth of HIV infected H9 lymphocytes by 50%; format: functional; details: Homo sapiens, read-out: ED50 (the source's name)
[16] = Therapeutic index valued has been determined in H9 cells; format: cell-based; details: human, read-out: Therapeutic index
H9 [17] = assay: Inhibitory activity against growth of uninfected H9 lymphocytes by 50%; format: functional, cell-based; details: Homo sapiens
In short: (§3)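 Uninfected H9 cultures exposed to compound diluted in medium for 4 days at 37 °C. Cell density counted in a Coulter counter; IC₅₀ determined.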

[18] = target: T1, DNA topoisomerase II (Homo sapiens); assay: Inhibitory activity against DNA topoisomerase II at dose 100 uM; format: protein assay; in short: as §1
H9 [19] = assay: Effective dose against growth of HIV infected H9 lymphocytes; format: functional; details: Homo sapiens, read-out: ED50 (the source's name)
[20] = target: T2, DNA topoisomerase 1 (Homo sapiens); assay: Inhibitory activity against DNA topoisomerase I at dose 100 uM; in short: as §2
H9 [21] = assay: Inhibitory activity against growth of uninfected H9 lymphocytes; format: functional, cell-based; details: Homo sapiens; in short: as §3
[22] = target: T1, DNA topoisomerase II (Homo sapiens); assay: Inhibitory activity against human DNA topoisomerase II at dose 100 uM; format: protein assay; in short: as §1
[23] = target: T2, DNA topoisomerase 1 (Homo sapiens); assay: Inhibitory activity against human DNA topoisomerase I at dose 100 uM; in short: as §2

SMILES | EC50 (HCT-8 [6]) | EC50 (RPMI [9]) | EC50 (TE-671 [10]) | EC50 (KB [11]) | EC50 (P388 [13]) | ED50 (P388 [1]) | ED50 (HCT-8 [2]) | ED50 (A549) | ED50 (TE-671 [3]) | ED50 (KB [4]) | ED50 (RPMI [5]) | Activity (KB [7]) | selectivity ratio [16] | EC50 (H9 [19]) | IC50 (H9 [21]) | other results
O=c1cc(-c2ccccc2)sc2ccccc12 |  |  |  |  |  | inactive | inactive | inactive | inactive | inactive | inactive |  |  |  |  | 
COc1cc(-c2oc3c(OC)c(OC)c(OC)c(O)c3c(=O)c2OC)ccc1O |  |  |  |  |  |  |  |  |  |  |  |  |  |  |  | EC50 [14]: 0.99 µg/mL (≈ 2.45 µM)
CC(=O)Oc1cc2sc(-c3ccccc3)cc(=O)c2cc1OC(C)=O |  | 5.5 µg/mL (≈ 15.5 µM) | 4.58 µg/mL (≈ 12.9 µM) | 5.5 µg/mL (≈ 15.5 µM) | 4.83 µg/mL (≈ 13.6 µM) |  | inactive | inactive |  |  |  | 1 | 4.6 | 0.65 µg/mL (≈ 1.83 µM) | 3 µg/mL (≈ 8.47 µM) | inhibition [22]: 100%; inhibition [23]: 0%
COc1cc2sc(-c3ccccc3)cc(=O)c2cc1OC | 9.33 µg/mL (≈ 31.3 µM) | 8.89 µg/mL (≈ 29.8 µM) |  | 4.23 µg/mL (≈ 14.2 µM) |  | inactive |  | inactive | inactive |  |  |  |  |  |  | 
CC(=O)Oc1ccc2c(=O)cc(-c3ccccc3)sc2c1 |  |  |  |  |  | inactive | inactive | inactive | inactive | inactive | inactive |  | 0.6 | 80 µg/mL (≈ 270 µM) | 45 µg/mL (≈ 152 µM) | 

Second part, led by results:

EC50 (HCT-8 [6]) | EC50 (RPMI [9]) | EC50 (TE-671 [10]) | EC50 (KB [11]) | EC50 (P388 [13]) | SMILES | ED50 (P388 [1]) | ED50 (HCT-8 [2]) | ED50 (A549) | ED50 (TE-671 [3]) | ED50 (KB [4]) | ED50 (RPMI [5]) | Activity (KB [7]) | selectivity ratio [16] | EC50 (H9 [19]) | IC50 (H9 [21]) | other results
5.79 µg/mL (≈ 22.8 µM) | 5.5 µg/mL (≈ 21.6 µM) | 3.66 µg/mL (≈ 14.4 µM) | 5.5 µg/mL (≈ 21.6 µM) | 1.18 µg/mL (≈ 4.64 µM) | O=c1cc(-c2ccccc2)[s+]([O-])c2ccccc12 (stereo unspecified) |  |  | inactive |  |  |  | 1 |  |  |  | inhibition [8]: 0%; inhibition [12]: 100%
 | 0.55 µg/mL (≈ 2.16 µM) | 2.87 µg/mL (≈ 11.3 µM) |  |  | O=c1cc(-c2ccccc2)sc2ccc(O)cc12 | inactive | inactive | inactive |  | inactive |  |  | 4.2 |  |  | EC50 (H9 [15]): 9.5 µg/mL (≈ 37.4 µM); IC50 (H9 [17]): 40 µg/mL (≈ 157 µM)
 |  |  |  | 9.31 µg/mL (≈ 36.8 µM) | Nc1cccc2sc(-c3ccccc3)cc(=O)c12 |  | inactive | inactive | inactive | inactive | inactive | 1 | 2.5 | 20 µg/mL (≈ 78.9 µM) | 50 µg/mL (≈ 197 µM) | inhibition [18]: 0%; inhibition [20]: 100%
1.45 µg/mL (≈ 5.36 µM) | 3.92 µg/mL (≈ 14.5 µM) | 5.5 µg/mL (≈ 20.3 µM) | 5.5 µg/mL (≈ 20.3 µM) | 4.51 µg/mL (≈ 16.7 µM) | O=c1cc(-c2ccccc2)sc2cc(O)c(O)cc12 |  |  | inactive |  |  |  | 1 | 2.3 | 0.8 µg/mL (≈ 2.96 µM) | 1.8 µg/mL (≈ 6.66 µM) | inhibition [18]: 0%; inhibition [20]: 100%
9.16 µg/mL (≈ 34.1 µM) |  |  | 5.5 µg/mL (≈ 20.5 µM) |  | COc1ccc2c(=O)cc(-c3ccccc3)sc2c1 | inactive |  | inactive | inactive |  | inactive |  |  |  |  | 
 | 5.5 µg/mL (≈ 21.7 µM) |  |  | 7.46 µg/mL (≈ 29.4 µM) | Nc1cccc2c(=O)cc(-c3ccccc3)sc12 |  | inactive | inactive | inactive | inactive |  |  | 3.8 | 4 µg/mL (≈ 15.8 µM) | 15 µg/mL (≈ 59.2 µM) | 
